Two compounds from ChEMBL document CHEMBL1144116, “Tanikolide, a toxic and antifungal lactone from the marine cyanobacterium Lyngbya majuscula” (J Nat Prod, 1999) can be followed below.

Series [1] concerns Carassius auratus. As to the kind of experiment: Toxicity against Carassius auratus. The class given is organism-based. Conditions: in vivo. The essentials: (§1)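 Single goldfish (Carassius auratus) per vessel in 50 mL distilled H2O, with sample dilutions added in 50 µL EtOH. Each fish is observed for 1 h. Samples and controls are run in duplicate.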
The subject of series [2] is Salmonella enterica subsp. enterica. As to the kind of experiment: Antibacterial activity against Salmonella choleraesuis subsp. choleraesuis ATCC 14028 at 100 ug/disk by paper disk agar plate method. The class given is functional, organism-based. In short, it runs like this: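 Standard paper sensitivity disk-agar plate method with 6 mm disks. Read-out is the diameter of the inhibition zone around the disk.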

The next series has as its system Escherichia coli. As to the kind of experiment: Antibacterial activity against Escherichia coli ATCC 11775 at 100 ug/disk by paper disk agar plate method. The class given is functional, organism-based. In short, it runs like this:
(§2)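 Paper disk-agar plate diffusion with 6 mm paper disks, each loaded with 100 µg of sample. Activity is read as the diameter of the zone of inhibition around the disk.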

A further series has as its system Bacillus subtilis. Nature of the series: Antibacterial activity against Bacillus subtilis ATCC 6051 at 100 ug/disk by paper disk agar plate method. The class given is functional, organism-based. The essentials: as §2
Series [3] in a line: Toxicity against Artemia salina after 24 hrs. The class given is organism-based. Conditions: in vivo, read-out: LD50. The essentials:
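About 15 hatched Artemia salina in ca. 0.5 mL seawater per well with sample in 50 µL EtOH plus 4.5 mL artificial seawater (total ca. 5 mL), several concentrations, duplicate samples and controls. After 24 h at 28 °C, live and dead shrimp counted under dissecting light microscope.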

Another series relates to Candida albicans. As to the kind of experiment: Antifungal activity against Candida albicans ATCC 14053 at 100 ug/disk by paper disk agar plate method. The class given is functional. The essentials: as §2
The subject of another series is Pseudomonas aeruginosa. Nature of the series: Antibacterial activity against Pseudomonas aeruginosa ATCC 10145 at 100 ug/disk by paper disk agar plate method. The class given is functional, organism-based. The essentials: as §2
The subject of a further series is Biomphalaria glabrata. As to the kind of experiment: Molluscicidal activity against Biomphalaria glabrata at 10 mg/mL after 24 hrs. The class given is functional. Conditions: read-out: LD50 (the source's name). In short, it runs like this:
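Test snails: Biomphalaria glabrata. Sample stock solutions (10 mg/mL in EtOH) diluted in 10 mL distilled H2O. Snails observed after 24 h and scored dead when no heart beat was detected by dissecting light microscopy.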

The test system of a further series is Staphylococcus aureus. Nature of the series: Antibacterial activity against Staphylococcus aureus ATCC 12600 at 100 ug/disk by paper disk agar plate method. The class given is functional, organism-based. The essentials: as §2
Series [4] concerns Carassius auratus. As to the kind of experiment: Norcotic effect against Carassius auratus at 10 ug/mL after 1 hr. The class given is ADME, organism-based. Conditions: in vivo. In short, it runs like this:
as §1

Converted amounts (≈) assume the structure as drawn. The source made the active and inactive calls. The calls are words filed in the database; no cut-off is given here.

With `CCCCCCCCCCC[C@]1(CO)CCCC(=O)O1` [TANIKOLIDE], the Activity result was “Non-toxic” in the series with Carassius auratus [1] and “Toxic” in the series on Carassius auratus [4]. Besides, the result (in series [2]; in the series on Escherichia coli; in the series with Bacillus subtilis; in the series with Pseudomonas aeruginosa; in the series on Staphylococcus aureus) was inactive. Besides, the LC50 at 24 h in series [3] was determined as 3.6 µg/mL (≈ 12.7 µM). In the series on Candida albicans (read-out: IZ), the zone of inhibition at 100 µg/disc came to 13 mm. Moreover, the LC50 in the series with Biomphalaria glabrata amounted to 9 µg/mL (≈ 31.6 µM).

In the case of `CCCCCCCCC[C@@]1(CO)CC[C@@H](C)C(=O)O1`, the outcome (in series [2]; with Escherichia coli; with Bacillus subtilis; with Candida albicans; in the series on Pseudomonas aeruginosa; in the series with Staphylococcus aureus) was inactive.
